Source: ChEMBL document CHEMBL1153081, “Antimalarial acridines: synthesis, in vitro activity against P. falciparum and interaction with hematin” (Bioorg Med Chem, 2009)

Key:
[1] = Dissociation constant, pKa by spectrophotometry; assay type: physicochemical
Plasmodium falciparum [2] = test: Antiplasmodial activity against chloroquine-sensitive Plasmodium falciparum 3D7 assessed as inhibition of [3H]hypoxanthine incorporation; assay type: functional, organism-based
Plasmodium falciparum [3] = test: Antiplasmodial activity against chloroquine-resistant Plasmodium falciparum W2 assessed as inhibition of [3H]hypoxanthine incorporation; assay type: functional, organism-based
Plasmodium falciparum [4] = test: Antiplasmodial activity against chloroquine-resistant Plasmodium falciparum FCR3/Gambia assessed as inhibition of [3H]hypoxanthine incorporation; assay type: functional, organism-based; conditions: FCR-3/Gambia
Plasmodium falciparum [5] = test: Antiplasmodial activity against chloroquine-resistant Plasmodium falciparum Bre1 assessed as inhibition of [3H]hypoxanthine incorporation; assay type: functional, organism-based
[6] = Inhibition of beta-hematin formation after 18 hrs; assay type: functional
In short: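 Modified BHIA: 8 mM hemin in DMSO (0.4 µmol per tube) was mixed with compounds in DMSO or DMSO/MeOH (1:1) at 0–10 molar equivalents to hemin, in triplicate. Acetate buffer held pH 5, and water-only controls were run. Hematin was quantified after serial dilution in 0.1 M NaOH, by absorbance at 405 nm. IC50 was taken as the concentration inhibiting crystallization by 50%.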

[7] = Binding affinity to synthetic hematin by spectrophotometry
In short: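 Monomeric hematin solution: hematin in 0.1 M NaOH with DMSO and 0.02 M sodium phosphate buffer (pH 6.0), made up with water. Drug and hematin were mixed at 10 molar ratios. Complex stoichiometry and dissociation constant Kd were determined by spectrophotometric methods.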

KB = test: Cytotoxicity against human KB cells after 72 hrs by MTS assay; assay type: cell-based
In short: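 KB cells were grown in D-MEM with 10% fetal calf serum, penicillin, streptomycin and fungizone, under 5% CO2. They were seeded at 650 cells/well and dosed 24 h later with compounds in DMSO, from 0.5 nM upward; controls got DMSO (1% final). MTS was added for 3 h at 37 °C and absorbance read at 490 nm as % of control. IC50 came from separate duplicate experiments.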

[8] = Selectivity index, ratio of IC50 for human KB cells to IC50 for chloroquine-sensitive Plasmodium falciparum 3D7; assay type: toxicity, cell-based; conditions: read-out: Ratio IC50
In short: (§1)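 SI is the ratio of the KB-cell IC50 to the parasite [3H]hypoxanthine IC50 for the given strain. KB cells were grown in D-MEM with 10% FCS and antibiotics under 5% CO2 and plated at 650 cells/well. After 24 h they were treated with compounds in DMSO (0.5 nM to 10 µM; 1% DMSO final) for 72 h. MTS was then added for 3 h at 37 °C and A490 was read against controls. IC50 runs were done in separate duplicate.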

[9] = Selectivity index, ratio of IC50 for human KB cells to IC50 for chloroquine-resistant Plasmodium falciparum W2; assay type: toxicity, cell-based; conditions: read-out: Ratio IC50; in short: as §1
[10] = Selectivity index, ratio of IC50 for human KB cells to IC50 for chloroquine-resistant Plasmodium falciparum FCR3/Gambia; assay type: toxicity, cell-based; conditions: read-out: Ratio IC50; in short: as §1
[11] = Selectivity index, ratio of IC50 for human KB cells to IC50 for chloroquine-resistant Plasmodium falciparum Bre1; assay type: toxicity, cell-based; conditions: read-out: Ratio IC50; in short: as §1

Compound | pKa [1] | IC50 (Plasmodium falciparum [2]) | IC50 (Plasmodium falciparum [3]) | IC50 (Plasmodium falciparum [4]) | IC50 (Plasmodium falciparum [5]) | IC50 [6] | Kd [7] | IC50 (KB) | selectivity ratio [8] | selectivity ratio [9] | selectivity ratio [10] | selectivity ratio [11]
NCCCCCCNc1c2ccccc2nc2ccccc12 | 9.86 | 1.13 µM | 0.6 µM | 0.36 µM | 0.43 µM | 300 µM | 4.6 µM | 0.79 µM | 0.7 | 1.3 | 2.2 | 1.8
CCCCCCCNc1c2ccc(Cl)cc2nc2ccc(OC)cc12 | 7.5 | 18.1 µM | 27.2 µM | 14.6 µM | 16.3 µM | 1500 µM | 5.4 µM | 0.85 µM | 0.04 | 0.02 | 0.06 | 0.05
NCCC(=O)NCCC(=O)Nc1c2ccccc2nc2ccccc12 | 4.53 | 40.9 µM | 20.9 µM | 17.8 µM | 21.6 µM | 1800 µM | 4 µM | 60.1 µM | 1.5 | 2.9 | 3.4 | 2.8
NCCCCCCCC(=O)Nc1c2ccccc2nc2ccccc12 | 4.59 | 41.9 µM | 50 µM | 28.6 µM | 26.7 µM | 1100 µM | – | 52.9 µM | 1.3 | 1.1 | 1.8 | 2
CCN(CC)CCCC(C)Nc1ccnc2cc(Cl)ccc12 (stereo not drawn) [CHLOROQUINE] | – | – | – | – | – | 900 µM | 5.4 µM | 22.5 µM | – | – | – | –
COc1ccc2nc3cc(Cl)ccc3c(NCCCCN)c2c1 | 9.1 | 0.067 µM | 0.25 µM | 0.25 µM | 0.3 µM | 1000 µM | 8.1 µM | 0.6 µM | 8.9 | 2.4 | 2.4 | 2
COc1ccc2nc3cc(Cl)ccc3c(NCCCCCCNc3c4ccc(Cl)cc4nc4ccc(OC)cc34)c2c1 | 8.23 | 3.39 µM | 4.55 µM | 1.01 µM | 1.11 µM | 1300 µM | 20 µM | 0.05 µM | – | 0.01 | 0.05 | 0.045
COc1ccc2nc3cc(Cl)ccc3c(NCCCCCCN)c2c1 | 9.2 | – | – | – | – | 400 µM | 4.4 µM | 0.7 µM | 5.4 | 3.9 | 3.5 | 4.1
COc1ccc2nc3cc(Cl)ccc3c(NCCN)c2c1 | 7.94 | 0.042 µM | 0.25 µM | 0.33 µM | 0.28 µM | 4600 µM | 4.2 µM | 2.07 µM | 50 | 8 | 6 | 7
